This test addresses Protease (Human immunodeficiency virus 1, UniProt Q9YQ12). The experiment in a line: Inhibition of wild type HIV1 protease by FRET assay. The gist of the method:
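Recombinant HIV-1 protease Q7K, desalted into 20 mM sodium acetate pH 5, apparent concentration ~50 nM (UV 280 nm). Inhibitors in DMSO, 12 concentrations, added with protease to buffer pH 4.7 (0.1 M NaOAc, 1 M NaCl, 1 mM EDTA, 1 mM DTT, 2% DMSO, 1 mg/mL BSA). Cleavage started by injecting EDANS/DABCYL peptide substrate. Ki from initial velocities fitted to the Morrison equation.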

A word on the Ki: it is a dissociation constant, usually derived from enzyme kinetics or from competition with a known ligand.

Sequence of Protease (Q9YQ12 whole entry): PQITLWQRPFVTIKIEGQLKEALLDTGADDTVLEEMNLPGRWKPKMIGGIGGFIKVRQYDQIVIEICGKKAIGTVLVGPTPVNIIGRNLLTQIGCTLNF

`COc1ccc(S(=O)(=O)N(CC(C)C)C[C@@H](O)[C@H](Cc2ccccc2)NC(=O)[C@@H]2CN(c3cccc(C(C)=O)c3)C(=O)O2)cc1` [(5S)-3-(3-Acetylphenyl)-N-[(1S,2R)-1-benzyl-2-hydroxy-3-[isobutyl[(4-methoxyphenyl)sulfonyl]amino]propyl]-2-oxooxazolidine-5-carboxamide] came in with a Ki of 1 pM.

(Values after BindingDB's records for doi:10.1021/jm300238h (Sanford-Burnham Medical Research Institute, 2012).)
